Results taken from article PMC8552233 (ACS Omega, 2021).
Like-named read-outs stand apart in the source and are kept apart here.

What was measured:
[1] = cited from earlier work
P. falciparum IspC [2] = target: T1, P. falciparum IspC (Plasmodium falciparum, UniProt O96693); conditions: cited from earlier work
T1 sequence (O96693 73-488): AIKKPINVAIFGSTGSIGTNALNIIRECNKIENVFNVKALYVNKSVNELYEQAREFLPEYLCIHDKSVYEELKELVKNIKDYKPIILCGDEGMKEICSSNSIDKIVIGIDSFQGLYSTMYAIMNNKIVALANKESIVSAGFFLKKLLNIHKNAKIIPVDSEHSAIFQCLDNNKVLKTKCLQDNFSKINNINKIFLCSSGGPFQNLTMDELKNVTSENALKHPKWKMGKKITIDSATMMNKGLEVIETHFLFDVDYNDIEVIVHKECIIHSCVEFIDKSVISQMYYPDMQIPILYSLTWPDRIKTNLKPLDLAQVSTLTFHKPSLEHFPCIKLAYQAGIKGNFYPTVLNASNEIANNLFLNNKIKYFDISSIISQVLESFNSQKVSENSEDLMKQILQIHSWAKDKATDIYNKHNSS

P. falciparum IspC [3] = target: T1, P. falciparum IspC; experiment: P. falciparum IspC inhibition assay; format: biochemical
Summary of the method: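 His6-tagged recombinant enzyme (E. coli Rosetta2(DE3), TALON-purified), 0.86 μM in 100 mM Tris pH 7.8, 25 mM MgCl2. Preincubated 10 min at 37 °C with inhibitor, then 150 μM NADPH added for 5 min. Reaction started with 144 μM DXP and A340 followed at 37 °C. IC50 from nonlinear sigmoidal fit of fractional activity versus inhibitor concentration; duplicate.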

P. falciparum IspC [4] = target: T1, P. falciparum IspC; experiment: Mechanism of inhibition; format: biochemical; conditions: for mode of inhibition with respect to DXP / mode of inhibition with respect to NADPH: Lineweaver-Burk plots; for mode of inhibition with respect to DXP: DXP varied 50-400 μM, NADPH 150 μM; for mode of inhibition with respect to NADPH: NADPH varied 6-30 μM, DXP 144 μM
Summary of the method: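 N-terminal His6-tagged recombinant enzyme, expressed in E. coli Rosetta2(DE3) and purified by TALON affinity chromatography. […] NADPH oxidation read at 340 nm. Mode taken from Lineweaver–Burk linear fits, Ki from secondary plots; at least triplicate.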

[5] = system: Mycobacterium tuberculosis; conditions: antibacterial activity; cited from earlier work

O=CN(O)CCCP(=O)(O)O [1a, fosmidomycin]
serum half-life [1]: short
mode of inhibition with respect to DXP (P. falciparum IspC [2]): competitive
mode of inhibition with respect to NADPH (P. falciparum IspC [2]): uncompetitive

O=C(CCc1ccccc1)N(O)C/C=C/P(=O)([O-])O.[Na+] [1b, Sodium Hydrogen [(1E)-3-(N-hydroxy-3-phenylpropanamido)prop-1-en-1-yl]phosphonate]
IC50 (P. falciparum IspC [3]): 1310 nM
mode of inhibition with respect to DXP (P. falciparum IspC [4]): competitive
mode of inhibition with respect to NADPH (P. falciparum IspC [4]): uncompetitive

CC(=O)N(C/C=C/P(=O)([O-])O)OCc1ccc(-c2ccccc2)cc1.[Na+] [1d]
IC50 (P. falciparum IspC [3]): 5670 nM
Ki relative to DXP, fold higher than that of 3c (P. falciparum IspC [4]; 1d versus 3c): 3 fold
mode of inhibition with respect to DXP (P. falciparum IspC [4]): competitive
mode of inhibition with respect to NADPH (P. falciparum IspC [4]): competitive

CC(=O)N(O)CCCP(=O)(O)O [2a, FR900098]
serum half-life [1]: short
MIC [5]: > 500 µg/mL
mode of inhibition with respect to DXP (P. falciparum IspC [2]): competitive
mode of inhibition with respect to NADPH (P. falciparum IspC [2]): uncompetitive
Ki (P. falciparum IspC [4]): 9 nM
mode of inhibition with respect to DXP (P. falciparum IspC [4]): competitive
mode of inhibition with respect to NADPH (P. falciparum IspC [4]): uncompetitive

O=C(CCCc1ccccc1)N(O)C/C=C/P(=O)([O-])O.[Na+] [2b, Sodium Hydrogen [(1E)-3-(N-hydroxy-4-phenylbutanamido)prop-1-en-1-yl]phosphonate]
IC50 (P. falciparum IspC [3]): 900 nM
mode of inhibition with respect to DXP (P. falciparum IspC [4]): competitive
mode of inhibition with respect to NADPH (P. falciparum IspC [4]): uncompetitive

CCCCC(=O)N(O)CCCP(=O)([O-])O.[Na+] [3a, Sodium Hydrogen-3-(N-hydroxypentanamido)propylphosphonate]
IC50 (P. falciparum IspC [3]): 2450 nM
mode of inhibition with respect to DXP (P. falciparum IspC [4]): competitive
mode of inhibition with respect to NADPH (P. falciparum IspC [4]): uncompetitive

CC(=O)N(CCCP(=O)([O-])O)OCc1ccc(-c2ccccc2)cc1.[Na+] [3c]
IC50 (P. falciparum IspC [3]): 804 nM
mode of inhibition with respect to DXP (P. falciparum IspC [4]): competitive
mode of inhibition with respect to NADPH (P. falciparum IspC [4]): competitive

O=C(CCCc1ccccc1)N(O)CCCP(=O)([O-])O.[Na+] [4a]
IC50 (P. falciparum IspC [3]): 1340 nM
mode of inhibition with respect to DXP (P. falciparum IspC [4]): competitive
mode of inhibition with respect to NADPH (P. falciparum IspC [4]): uncompetitive
